In ChEMBL document CHEMBL1121779, “Thiophene systems. 5. Thieno[3,4-b][1,5]benzoxazepines, thieno[3,4-b][1,5]benzothiazepines, and thieno[3,4-b][1,4]benzodiazepines as potential central nervous system agents” (1981):
Activity calls are given as the source filed them. The calls are words filed in the database; no cut-off is given here.

What was measured:
[1] = system: Mus musculus; experiment: Compound was tested for the neuroleptic activity as measured by it's antagonism of d-amphetamine induced lethality in grouped mice(GAL) when administered perorally; 9-33; assay type: functional; settings: po
[2] = system: Mus musculus; experiment: Inhibition of tetrabenazine induced depression in mice was following p.o. administration; Inactive.; assay type: functional, organism-based
[3] = system: Mus musculus; experiment: Minimum effective dose causing antagonism of tetrabenazine induced depression in mice was determined when administered perorally; assay type: functional; settings: po, read-out: MED
[4] = system: Mus musculus; experiment: Compound was tested for the neuroleptic activity as measured by it's antagonism of d-amphetamine induced lethality in grouped mice(GAL) when administered perorally; Inactive; assay type: functional, organism-based
[5] = system: Rattus norvegicus; experiment: Reduction in motor activity in rats following p.o. administration.; assay type: functional
Outline: (§1)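 Rats in groups of five given graded oral doses. Locomotor activity counted per rat over 5 min at the time of peak effect, which was set earlier with a selected dose. MDD50 is the dose giving 50% reduction versus controls, taken from linear regression.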

[6] = system: Mus musculus; experiment: Compound was tested for the neuroleptic activity as measured by it's antagonism of d-amphetamine induced lethality in grouped mice(GAL) when administered perorally; 0.4-3.1; assay type: functional; settings: po
[7] = system: Mus musculus; experiment: Compound was tested for the neuroleptic activity as measured by it's antagonism of d-amphetamine induced lethality in grouped mice(GAL) when administered perorally; assay type: functional; settings: po
[8] = system: Mus musculus; experiment: Minimum effective dose causing antagonism of tetrabenazine induced depression in mice was determined when administered perorally; Inactive at 20 mg/kg; assay type: functional, organism-based; set-up: dose 20 mg/kg
[9] = system: Mus musculus; experiment: Compound was tested for the neuroleptic activity as measured by it's antagonism of d-amphetamine induced lethality in grouped mice(GAL) when administered perorally; 1-15; assay type: functional; settings: po
[10] = system: Mus musculus; experiment: Minimum effective dose causing antagonism of tetrabenazine induced depression in mice was determined when administered perorally; Inactive; assay type: functional, organism-based
[11] = system: Mus musculus; experiment: Compound was tested for the neuroleptic activity as measured by it's antagonism of d-amphetamine induced lethality in grouped mice(GAL) when administered perorally; 1.1-2.5; assay type: functional; settings: po
[12] = system: Mus musculus; experiment: Compound was tested for the neuroleptic activity as measured by it's antagonism of d-amphetamine induced lethality in grouped mice(GAL) when administered perorally; 1.1-1.9; assay type: functional; settings: po
[13] = system: Mus musculus; experiment: Compound was tested for the neuroleptic activity as measured by it's antagonism of d-amphetamine induced lethality in grouped mice(GAL) when administered perorally; 3.2-5.5; assay type: functional; settings: po
[14] = system: Mus musculus; experiment: Compound was tested for the neuroleptic activity as measured by it's antagonism of d-amphetamine induced lethality in grouped mice(GAL) when administered perorally; Inactive at 20 mg/kg; assay type: functional, organism-based; set-up: dose 20 mg/kg
[15] = system: Mus musculus; experiment: Compound was tested for the neuroleptic activity as measured by it''s antagonism of d-amphetamine induced lethality in grouped mice(GAL) when administered perorally; Inactive at 20 mg/kg; assay type: functional, organism-based; set-up: dose 20 mg/kg
[16] = system: Mus musculus; experiment: Compound was tested for the neuroleptic activity as measured by it's antagonism of d-amphetamine induced lethality in grouped mice(GAL) when administered perorally; 2.5-3.9; assay type: functional; settings: po
[17] = system: Mus musculus; experiment: Compound was tested for the neuroleptic activity as measured by it's antagonism of d-amphetamine induced lethality in grouped mice(GAL) when administered perorally; 5.1-9; assay type: functional; settings: po
[18] = system: Mus musculus; experiment: Compound was tested for the neuroleptic activity as measured by it's antagonism of d-amphetamine induced lethality in grouped mice(GAL) when administered perorally; 0.1-0.6; assay type: functional; settings: po
[19] = system: Mus musculus; experiment: Minimum effective dose causing antagonism of tetrabenazine induced depression in mice was determined when administered perorally; Inactive at 25 mg/kg; assay type: functional, organism-based; set-up: dose 25 mg/kg
[20] = system: Mus musculus; experiment: Compound was tested for the neuroleptic activity as measured by it's antagonism of d-amphetamine induced lethality in grouped mice(GAL) when administered perorally; 1.6-3.8; assay type: functional; settings: po
[21] = system: Mus musculus; experiment: Compound was tested for the neuroleptic activity as measured by it's antagonism of d-amphetamine induced lethality in grouped mice(GAL) when administered perorally; 0.09-0.24; assay type: functional; settings: po
[22] = system: Mus musculus; experiment: Compound was tested for the neuroleptic activity as measured by it's antagonism of d-amphetamine induced lethality in grouped mice(GAL) when administered perorally; 2.4-5.6; assay type: functional; settings: po
[23] = system: Mus musculus; experiment: Compound was tested for the neuroleptic activity as measured by it's antagonism of d-amphetamine induced lethality in grouped mice(GAL) when administered perorally; 1.4-3.1; assay type: functional; settings: po
[24] = system: Rattus norvegicus; experiment: Dose causing 50% reduction of motor activity in rats was measured when administered perorally; Inactive at 50 mg/kg; assay type: functional, organism-based; set-up: dose 50 mg/kg; outline: as §1

SMILES: CN1CCN(C2=Nc3cscc3Nc3ccc(F)cc32)CC1
- ED50 [1]: 17.5 mg/kg
- MED [2]: inactive

SMILES: CN1CCN(C2=Nc3cscc3N(C)c3ccc(F)cc32)CC1
- minimal effective dose [3]: 6.25 mg/kg
- ED50 [4]: inactive

SMILES: Cc1cccc2c1N=C(N1CCN(C)CC1)c1cscc1O2
- MDD50 [5]: >50 mg/kg
- MED [2]: inactive
- ED50 [6]: 1.2 mg/kg

SMILES: OCCN1CCN(C2=Nc3ccccc3Sc3cscc32)CC1
- ED50 [7]: 0.2 mg/kg
- MDD50 [5]: <10 mg/kg
- MED [2]: inactive

SMILES: CN1CCN(C2=Nc3cscc3N(C)c3ccccc32)CC1
- minimal effective dose [3]: 7.6 mg/kg
- ED50 [7]: 6.5 mg/kg
- MDD50 [5]: 51 mg/kg

SMILES: COc1ccc2c(c1)Oc1cscc1C(N1CCN(C)CC1)=N2
- MED [2]: inactive
- ED50 [4]: inactive

SMILES: COc1ccc2c(c1)N=C(N1CCN(CCO)CC1)c1cscc1O2
- MED [2]: inactive
- ED50 [4]: inactive

SMILES: CN1CCN(C2=Nc3cscc3Nc3ccc(Cl)cc32)CC1
- ED50 [7]: ≤ 5 mg/kg
- MED [2]: inactive

SMILES: Cc1cc2c(cc1C)Sc1cscc1C(N1CCN(C)CC1)=N2
- MED [2]: inactive
- ED50 [4]: inactive

SMILES: CN1CCN(C2=Nc3cc(Cl)ccc3Sc3cscc32)CC1
- MED [2]: inactive
- ED50 [4]: inactive

SMILES: CN1CCN(C2=Nc3cscc3Nc3ccccc32)CC1
- ED50 [7]: 3.2 mg/kg
- MDD50 [5]: 15 mg/kg
- MED [8]: inactive

SMILES: CCN1CCN(C2=Nc3cc(C)ccc3Oc3cscc32)CC1
- MDD50 [5]: <50 mg/kg
- ED50 [9]: 3.9 mg/kg
- MED [10]: inactive

SMILES: CN1CCN(C2=Nc3cc(Cl)ccc3Oc3cscc32)CC1
- MDD50 [5]: 9.6 mg/kg
- ED50 [11]: 1.6 mg/kg
- MED [2]: inactive

SMILES: CCN1CCN(C2=Nc3ccccc3Oc3cscc32)CC1
- ED50 [12]: 1.4 mg/kg
- MDD50 [5]: 1.66 mg/kg
- MED [2]: inactive

SMILES: Cc1ccc2c(c1)Oc1cscc1C(N1CCN(CCO)CC1)=N2
- MDD50 [5]: 37 mg/kg
- MED [2]: inactive

SMILES: CN1CCN(C2=Nc3cc(Cl)ccc3Nc3ccccc32)CC1 [CLOZAPINE]
- ED50 [13]: 4.2 mg/kg
- MDD50 [5]: 21 mg/kg
- MED [2]: inactive

SMILES: CN1CCN(C2=Nc3ccccc3Sc3c2csc3Cl)CC1
- ED50 [14]: inactive
- minimal effective dose [3]: 1.6 mg/kg

SMILES: Cc1ccc2c(c1)N=C(N1CCN(CCO)CC1)c1cscc1O2
- ED50 [15]: inactive
- MDD50 [5]: 27.2 mg/kg

SMILES: Cc1cccc2c1N=C(N1CCN(CCO)CC1)c1cscc1O2
- ED50 [15]: inactive

SMILES: CN(C)CCCN1c2ccccc2CCc2ccccc21 [IMIPRAMINE]
- minimal effective dose [3]: 5 mg/kg
- ED50 [7]: > 50 mg/kg
- MDD50 [5]: >20 mg/kg

SMILES: CN1CCN(C2=Nc3cscc3N(C)c3ccc(Cl)cc32)CC1
- ED50 [15]: inactive
- minimal effective dose [3]: 1.56 mg/kg
- MDD50 [5]: 4.1 mg/kg

SMILES: CN1CCN(C2=Nc3cc(Br)ccc3Oc3cscc32)CC1
- MDD50 [5]: 16.4 mg/kg
- MED [2]: inactive
- ED50 [16]: 3.1 mg/kg

SMILES: COc1ccc2c(c1)N=C(N1CCN(C)CC1)c1cscc1O2
- ED50 [4]: inactive

SMILES: OCCN1CCN(C2=Nc3ccccc3Oc3cscc32)CC1
- ED50 [7]: < 10 mg/kg
- MDD50 [5]: 5.4 mg/kg
- MED [2]: inactive

SMILES: CCN1CCN(C2=Nc3cc(Cl)ccc3Oc3cscc32)CC1
- MDD50 [5]: <50 mg/kg
- MED [2]: inactive
- ED50 [17]: 6.8 mg/kg

SMILES: CN1CCN(C2=Nc3ccccc3Sc3cscc32)CC1
- MDD50 [5]: <10 mg/kg
- ED50 [18]: 0.2 mg/kg
- MED [19]: inactive

SMILES: Cc1ccc2c(c1)Oc1cscc1C(N1CCN(C)CC1)=N2
- ED50 [15]: inactive
- MED [10]: inactive

SMILES: CN1CCN(C2=Nc3ccccc3Oc3cscc32)CC1
- ED50 [7]: 1.4 mg/kg
- MDD50 [5]: 1.3 mg/kg
- MED [19]: inactive

SMILES: CN1CCN(C2=Nc3ccccc3Oc3c2csc3Cl)CC1
- minimal effective dose [3]: 12.5 mg/kg
- MDD50 [5]: <50 mg/kg
- ED50 [20]: 2.4 mg/kg

SMILES: CN1CCN(C2=Nc3ccccc3Oc3ccc(Cl)cc32)CC1 [LOXAPINE]
- MDD50 [5]: 0.6 mg/kg
- MED [2]: inactive
- ED50 [21]: 0.14 mg/kg

SMILES: Cc1ccc2c(c1)N=C(N1CCN(C)CC1)c1cscc1O2
- MDD50 [5]: 5.96 mg/kg
- ED50 [22]: 3.6 mg/kg
- MED [10]: inactive

SMILES: OCCN1CCN(C2=Nc3cc(Cl)ccc3Oc3cscc32)CC1
- ED50 [23]: 2 mg/kg
- MDD50 [5]: 19.2 mg/kg
- MED [2]: inactive

SMILES: OCCN1CCN(C2=Nc3cc(Br)ccc3Oc3cscc32)CC1
- ED50 [7]: < 2.5 mg/kg
- MED [2]: inactive

SMILES: OCCN1CCN(C2=Nc3ccccc3Oc3c2csc3Cl)CC1
- ED50 [7]: < 10 mg/kg
- MED [2]: inactive
- MDD50 [24]: inactive
